{"source": "ChEMBL document CHEMBL1153852", "about": "“Steroidal lactones as inhibitors of 17beta-hydroxysteroid dehydrogenase type 5: chemical synthesis, enzyme inhibitory activity, and assessment of estrogenic and androgenic activities” (Eur J Med Chem, 2009)", "key": {"[1]": {"tested_on": "ZR-75-1", "test": "Antiestrogenic activity in human ZR-75-1 cells expressing estrogen receptor assessed as inhibition of estrogen-induced cell proliferation at 0.1 nM after 9 days relative to estrogen", "format": "functional, cell-based"}, "[2]": {"tested_on": "ZR-75-1", "test": "Estrogenic activity in human ZR-75-1 cells expressing estrogen receptor assessed as estrogen-induced cell proliferation at 0.03 uM after 9 days relative to estrogen", "format": "functional, cell-based", "procedure,_shortened": "(§1)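 ZR-75-1 cells are resuspended in phenol red-free RPMI 1640 with 5% dextran-charcoal-treated FBS and seeded at 10,000 cells/well. After 3 days of adhesion, lactones from ethanol stocks are added alone or with E2 (0.1 nM). Cells grow 9 days at 37 °C in 5% CO2, with medium changed every 2–3 days. DNA is measured by DABA fluorescence; E2-induced growth is set to 100%.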"}, "[3]": {"tested_on": "ZR-75-1", "test": "Estrogenic activity in human ZR-75-1 cells expressing estrogen receptor assessed as estrogen-induced cell proliferation at 1 uM after 9 days relative to estrogen", "format": "functional", "procedure,_shortened": "as §1"}, "[4]": {"species_on_record": "Mus musculus", "test": "Androgenic activity in mouse SC115 cells expressing androgen receptor assessed as DHT-induced cell proliferation at 1 uM after 10 days relative to DHT", "format": "functional, cell-based", "procedure,_shortened": "(§2)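 SC115 Shionogi clone selected for DHT sensitivity, in MEM with 2% dextran-charcoal-treated FCS, seeded at 20,000 cells/well. After 24 h the medium is renewed and lactones added at 0.1 and 1, without DHT. Final ethanol is 0.01%. Cells are grown 10 days at 37 °C in 5% CO2, with medium changed every 3–4 days. DNA is measured by DABA fluorescence; DHT-stimulated growth is set to 100%.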"}, "[5]": {"species_on_record": "Mus musculus", "test": "Androgenic activity in mouse SC115 cells expressing androgen receptor assessed as DHT-induced cell proliferation at 0.1 uM after 10 days relative to DHT", "format": "functional, cell-based", "procedure,_shortened": "as §2"}, "[6]": {"test": "Antiandrogenic activity in mouse SC115 cells expressing androgen receptor assessed as inhibition of DHT-induced cell proliferation at 1 uM after 10 days relative to DHT", "format": "functional", "settings": "240 h", "procedure,_shortened": "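SC115 Shionogi clone chosen for high DHT sensitivity; plated at 20,000 cells/well in MEM with 2% dextran-coated charcoal-treated FCS. After 24 h, medium changed and compound (0.1 or 1 μM) added with 0.3 nM DHT; ethanol 0.01% final. 10 days at 37 °C, medium changed every 3–4 days. Growth read as DNA content (DABA fluorescence); DHT-stimulated growth set to 100%; triplicates, mean ± SEM.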"}, "[7]": {"molecular_target": "T1, 17-beta-hydroxysteroid dehydrogenase type 1 (Homo sapiens) (UniProt P14061)", "T1 sequence (whole entry)": "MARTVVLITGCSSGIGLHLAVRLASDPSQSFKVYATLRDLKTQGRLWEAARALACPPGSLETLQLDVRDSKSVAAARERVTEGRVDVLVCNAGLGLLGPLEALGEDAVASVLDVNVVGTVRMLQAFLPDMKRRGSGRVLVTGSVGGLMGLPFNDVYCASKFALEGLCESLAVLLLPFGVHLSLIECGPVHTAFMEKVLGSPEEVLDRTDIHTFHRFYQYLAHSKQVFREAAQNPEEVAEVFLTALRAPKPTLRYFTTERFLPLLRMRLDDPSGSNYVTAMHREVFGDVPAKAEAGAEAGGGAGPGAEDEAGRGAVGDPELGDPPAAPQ", "test": "Inhibition of human 17beta-HSD1 expressed in HEK293 cells assessed as enzyme-mediated transformation of [14C]-E1 in to [14C]-E2 at 1 uM", "format": "cell-based"}, "[8]": {"molecular_target": "T1, 17-beta-hydroxysteroid dehydrogenase type 1 (Homo sapiens)", "test": "Inhibition of human 17beta-HSD1 expressed in HEK293 cells assessed as enzyme-mediated transformation of [14C]-E1 in to [14C]-E2 at 0.1 uM", "format": "cell-based"}, "[9]": {"molecular_target": "T2, 17-beta-hydroxysteroid dehydrogenase type 3 (Homo sapiens) (UniProt P37058)", "T2 sequence (whole entry)": "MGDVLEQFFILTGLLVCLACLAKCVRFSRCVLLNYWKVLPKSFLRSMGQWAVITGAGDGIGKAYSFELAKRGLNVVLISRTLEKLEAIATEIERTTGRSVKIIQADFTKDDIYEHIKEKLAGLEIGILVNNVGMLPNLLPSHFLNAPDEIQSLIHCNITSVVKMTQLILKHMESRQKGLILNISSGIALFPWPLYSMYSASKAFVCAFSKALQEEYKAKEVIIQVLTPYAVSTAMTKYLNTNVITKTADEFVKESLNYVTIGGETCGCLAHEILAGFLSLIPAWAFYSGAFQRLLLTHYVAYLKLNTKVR", "test": "Inhibition of human 17beta-HSD3 expressed in HEK293 cells assessed as enzyme-mediated transformation of [14C]-4-androstene-3,17-dione in to [14C]-testosterone at 0.1 uM", "format": "cell-based"}, "[10]": {"molecular_target": "T3, Aldo-keto reductase family 1 member C3 (Homo sapiens) (UniProt P42330)", "T3 sequence (whole entry)": "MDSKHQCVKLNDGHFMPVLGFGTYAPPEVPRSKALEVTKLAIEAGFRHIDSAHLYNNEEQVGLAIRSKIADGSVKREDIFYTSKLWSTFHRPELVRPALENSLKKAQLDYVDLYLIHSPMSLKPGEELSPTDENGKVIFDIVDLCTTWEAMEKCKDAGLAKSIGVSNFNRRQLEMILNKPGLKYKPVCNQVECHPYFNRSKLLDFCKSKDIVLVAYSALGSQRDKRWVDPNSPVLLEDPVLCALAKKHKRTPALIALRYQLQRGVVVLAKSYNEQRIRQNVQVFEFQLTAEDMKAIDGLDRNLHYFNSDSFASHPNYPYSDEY", "test": "Inhibition of human 17beta-HSD5 expressed in HEK293 cells assessed as enzyme-mediated transformation of [14C]-4-androstene-3,17-dione in to [14C]-testosterone at 3 uM after 18 hrs", "format": "cell-based", "procedure,_shortened": "(§3)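 Intact HEK-293 cells stably over-expressing human 17β-HSD5, in freshly changed culture medium. [14C]-4-androstene-3,17-dione is added at 100 nM with inhibitor from an ethanolic solution; controls get ethanol only. After 18 h the conversion to [14C]-T is measured.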"}, "[11]": {"molecular_target": "T2, 17-beta-hydroxysteroid dehydrogenase type 3 (Homo sapiens)", "test": "Inhibition of human 17beta-HSD3 expressed in HEK293 cells assessed as enzyme-mediated transformation of [14C]-4-androstene-3,17-dione in to [14C]-testosterone at 1 uM", "format": "cell-based"}, "[12]": {"molecular_target": "T3, Aldo-keto reductase family 1 member C3 (Homo sapiens)", "test": "Inhibition of human 17beta-HSD5 expressed in HEK293 cells assessed as enzyme-mediated transformation of [14C]-4-androstene-3,17-dione in to [14C]-testosterone at 0.3 uM after 18 hrs", "format": "cell-based", "procedure,_shortened": "as §3"}, "[13]": {"molecular_target": "T4, Aldo-keto reductase family 1 member C3 (Homo sapiens, UniProt P42330)", "T4 sequence (P42330 whole entry)": "T3 sequence (whole entry)", "test": "Inhibition of human 17beta-HSD5 expressed in HEK293 cells assessed as enzyme-mediated transformation of [14C]-4-androstene-3,17-dione in to [14C]-testosterone after 18 hrs", "format": "cell-based", "procedure,_shortened": "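Intact HEK-293 cells stably over-expressing human 17β-HSD5, in fresh culture medium. [14C]-4-androstene-3,17-dione 0.1 μM with inhibitor added in ethanol (ethanol alone as control), 18 h.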"}}, "note": "Calls of active or inactive are those of the source. The rule behind the calls is not given here."}
{"smiles": "CCCCN(C)C(=O)CCCCCCCCCC[C@@H]1Cc2cc(O)ccc2[C@H]2CC[C@]3(C)[C@@H](O)[C@H](Cl)C[C@H]3[C@H]12", "values": [{"measurement": "Activity", "setting": "[1]", "value": "Active"}, {"measurement": "Activity", "setting": "[2]", "value": "inactive"}, {"measurement": "Activity", "setting": "[3]", "value": "inactive"}]}
{"smiles": "CC(C)(O)C(=O)Nc1ccc([N+](=O)[O-])c(C(F)(F)F)c1", "note": "[HYDROXYFLUTAMIDE]", "values": [{"measurement": "Activity", "setting": "[4]", "value": "inactive"}, {"measurement": "Activity", "setting": "[5]", "value": "inactive"}, {"measurement": "inhibition at 1 µM", "setting": "[6]", "value": 94, "unit": "%"}]}
{"smiles": "C[C@]12CC[C@@H]3c4ccccc4CC[C@H]3[C@@H]1CC[C@@]21CCCC(=O)O1", "values": [{"measurement": "inhibition", "setting": "[7]", "value": 21, "unit": "%"}, {"measurement": "inhibition", "setting": "[8]", "value": 21, "unit": "%"}, {"measurement": "inhibition", "setting": "[9]", "value": 25, "unit": "%"}, {"measurement": "inhibition", "setting": "[10]", "value": 95, "unit": "%"}, {"measurement": "inhibition", "setting": "[11]", "value": 64, "unit": "%"}, {"measurement": "inhibition", "setting": "[12]", "value": 93, "unit": "%"}, {"measurement": "IC50", "setting": "[13]", "value": 10, "unit": "nM"}]}
